ChEMBL document CHEMBL1667749, “Design & synthesis of N'-[substituted] pyridine-4-carbohydrazides as potential anticonvulsant agents” (Eur J Med Chem, 2011)
Activity calls are given as the source filed them. No cut-off for these calls is given here.

Assays:
Mus musculus [1] = assay: Anticonvulsant activity in albino CF-1 mouse assessed as protection against maximal electroshock-induced seizures at 300 mg/kg, ip after 0.5 hrs; type: functional, organism-based; set-up: dose 300 mg/kg
Method in brief: (§1)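 Male CF-1 mice (18–25 g), i.p. in 0.5% methyl cellulose at 30, 100 and 300 mg/kg; MES: 60 Hz, 50 mA, 0.2 s through tetracaine-primed corneal electrodes; protection = abolished hind limb tonic extension. Value given as minimum dose active in half or more of mice.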

Mus musculus [2] = assay: Anticonvulsant activity in ip dosed albino CF-1 mouse assessed as dose required to protect against maximal electroshock-induced seizures after 4 hrs; type: functional; method in brief: as §1
Rattus norvegicus [3] = assay: Acute toxicity in Sprague-Dawley rat assessed as motor impairment at 300 mg/kg, ip after 1 hr; type: organism-based; set-up: dose 300 mg/kg, route intraperitoneal; conditions: in vivo
Method in brief: (§2)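 Male albino Sprague Dawley rats, two per dose, given test compound i.p. as a suspension in 0.5% methyl cellulose. Behaviour was closely observed and recorded over 4 h to detect acute motor impairment. Values are scored as animals toxic over animals tested at each time point.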

Mus musculus [4] = assay: Neurotoxicity in albino CF-1 mouse assessed as motor impairment at 300 mg/kg, ip after 4 hrs by rotarod test; type: toxicity, organism-based; set-up: dose 300 mg/kg, route intraperitoneal; conditions: in vivo
Method in brief: (§3)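 Minimal motor impairment in male CF-1 mice by rotorod after i.p. dosing; toxic if animal falls off rotating rod 3 times within 1 min. Screen doses 30, 100, 300 mg/kg; quantitative TD50 (95% confidence interval) determined at time of peak effect.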

[5] = Neurotoxicity in ip dosed albino CF-1 mouse assessed as motor impairment after 8 hrs by rotarod test; type: toxicity, organism-based; conditions: in vivo, read-out: ID50
[6] = Octanol-phosphate buffer partition coefficient, log P of the compound at 5 mg, after 24 hrs by UV spectroscopic analysis; type: physicochemical
Method in brief: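 5 mg compound added to 10 mL octanol plus 10 mL phosphate buffer in stoppered tube, mechanically shaken 24 h at room temperature, then left in separating funnel 6 h to equilibrate.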

Rattus norvegicus [7] = assay: Toxicity in Sprague-Dawley rat assessed as change in body weight at 200 mg/kg, ip measured after 24 hrs of clonus of one of the fore limbs seizure stage in protected rat; type: organism-based; set-up: dose 200 mg/kg, route intraperitoneal; conditions: in vivo
Method in brief: (§4)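 Male Sprague Dawley rats (150–180 g) dosed i.p. then challenged with pilocarpine; body weight change measured 24 h after first Stage III seizure, split by protected and non-protected rats, given ± S.E.M.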

Mus musculus [8] = assay: Neurotoxicity in albino CF-1 mouse assessed as motor impairment at 300 mg/kg, ip after 0.5 hrs by rotarod test; type: toxicity, organism-based; set-up: dose 300 mg/kg, route intraperitoneal; conditions: in vivo; method in brief: as §3
Rattus norvegicus [9] = assay: Acute toxicity in Sprague-Dawley rat assessed as motor impairment at 100 mg/kg, ip after 4 hrs; type: organism-based; set-up: dose 100 mg/kg, route intraperitoneal; conditions: in vivo; method in brief: as §2
Rattus norvegicus [10] = assay: Acute toxicity in Sprague-Dawley rat assessed as motor impairment at 300 mg/kg, ip after 0.25 hrs; type: organism-based; set-up: dose 300 mg/kg, route intraperitoneal; conditions: in vivo; method in brief: as §2
Mus musculus [11] = assay: Anticonvulsant activity in albino CF-1 mouse assessed as protection against 6 Hz psychomotor seizure at 100 mg/kg, ip after 4 hrs by minimal clonic seizure test; type: functional, organism-based; set-up: dose 100 mg/kg
Method in brief: (§5)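 Male CF-1 mice (18–25 g), i.p. 100 mg/kg in 0.5% methyl cellulose suspension; 6 Hz corneal stimulation, 32 mA for 3 s, four mice per time point. Protected if no minimal clonic phase with stereotyped automatistic behaviour.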

Rattus norvegicus [12] = assay: Anticonvulsant activity in Sprague-Dawley rat assessed as protection against maximal electroshock-induced seizures at 30 mg/kg, po after 4 hrs; type: functional, organism-based; set-up: dose 30 mg/kg
Method in brief: (§6)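 Male Sprague Dawley rats (100–150 g; 115–150 g in text), compound suspended in 0.5% methyl cellulose, given orally; MES challenge: 60 Hz alternating current, 150 mA, 0.2 s via corneal electrodes primed with 0.5% tetracaine HCl electrolyte. Protection = abolition of hind limb tonic extension; four rats per time point, scored as number protected.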

Rattus norvegicus [13] = assay: Anticonvulsant activity in Sprague-Dawley rat assessed as protection against maximal electroshock-induced seizures at 30 mg/kg, po after 0.25 hrs; type: functional, organism-based; set-up: dose 30 mg/kg; method in brief: as §6
Mus musculus [14] = assay: Anticonvulsant activity in albino CF-1 mouse assessed as protection against 6 Hz psychomotor seizure at 100 mg/kg, ip after 2 hrs by minimal clonic seizure test; type: functional; method in brief: as §5
Rattus norvegicus [15] = assay: Neurotoxicity in Sprague-Dawley rat assessed as motor impairment at 30 mg/kg, po after 1 hr by rotarod test; type: toxicity, organism-based; set-up: dose 30 mg/kg, route oral; conditions: in vivo
Rattus norvegicus [16] = assay: Anticonvulsant activity in Sprague-Dawley rat assessed as protection against pilocarpine-induced status epilepticus at 200 mg/kg, ip; type: functional, organism-based; set-up: dose 200 mg/kg
Method in brief: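 Male albino Sprague Dawley rats (150–180 g) dosed i.p., then challenged with pilocarpine; qualitative screen scored as protection or no protection, seizure severity graded on the Racine scale; N/F and deaths recorded, time taken post first Stage III seizure.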

Rattus norvegicus [17] = assay: Neurotoxicity in Sprague-Dawley rat assessed as motor impairment at 30 mg/kg, po after 0.5 hrs by rotarod test; type: toxicity, organism-based; set-up: dose 30 mg/kg, route oral; conditions: in vivo
Rattus norvegicus [18] = assay: Anticonvulsant activity in Sprague-Dawley rat assessed as protection against maximal electroshock-induced seizures at 30 mg/kg, po after 0.5 hrs; type: functional, organism-based; set-up: dose 30 mg/kg; method in brief: as §6
Mus musculus [19] = assay: Anticonvulsant activity in ip dosed albino CF-1 mouse assessed as dose required to protect against maximal electroshock-induced seizures after 2 hrs; type: functional; method in brief: as §1
Mus musculus [20] = assay: Anticonvulsant activity in albino CF-1 mouse assessed as protection against subcutaneous metrazol-induced seizures at 300 mg/kg, ip after 4 hrs; type: functional, organism-based; set-up: dose 300 mg/kg
Method in brief: (§7)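 Male CF-1 mice, i.p. at 30, 100, 300 mg/kg in 0.5% methyl cellulose; metrazol dose convulsing 97% of animals injected s.c. in midline neck fold, mice isolated and watched 30 min; protected if no 3–5 s clonic spasm episode of limbs, jaws or vibrissae.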

Mus musculus [21] = assay: Anticonvulsant activity in albino CF-1 mouse assessed as protection against 6 Hz psychomotor seizure at 100 mg/kg, ip after 0.5 hrs by minimal clonic seizure test; type: functional; method in brief: as §5
Rattus norvegicus [22] = assay: Acute toxicity in Sprague-Dawley rat assessed as motor impairment at 100 mg/kg, ip after 1 hr; type: organism-based; set-up: dose 100 mg/kg, route intraperitoneal; conditions: in vivo; method in brief: as §2
Mus musculus [23] = assay: Anticonvulsant activity in albino CF-1 mouse assessed as protection against 6 Hz psychomotor seizure at 100 mg/kg, ip after 0.25 hrs by minimal clonic seizure test; type: functional; conditions: route intraperitoneal; method in brief: as §5
Rattus norvegicus [24] = assay: Neurotoxicity in Sprague-Dawley rat assessed as motor impairment at 30 mg/kg, po after 4 hrs by rotarod test; type: toxicity, organism-based; set-up: dose 30 mg/kg, route oral; conditions: in vivo
Mus musculus [25] = assay: Anticonvulsant activity in albino CF-1 mouse assessed as protection against 6 Hz psychomotor seizure at 100 mg/kg, ip after 1 hr by minimal clonic seizure test; type: functional; conditions: route intraperitoneal; method in brief: as §5
Rattus norvegicus [26] = assay: Acute toxicity in Sprague-Dawley rat assessed as motor impairment at 100 mg/kg, ip after 2 hrs; type: organism-based; set-up: dose 100 mg/kg, route intraperitoneal; conditions: in vivo; method in brief: as §2
Mus musculus [27] = species on record: Mus musculus; assay: Protective index, ratio of TD50 for albino CF-1 mouse to ED50 for albino CF-1 mouse assessed as protection against 6 Hz psychomotor seizure; type: functional
Method in brief: (§8)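 Protection index = TD50 (rotorod, mice, i.p.) divided by ED50 from MES or 6 Hz test, each at its time of peak effect.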

Rattus norvegicus [28] = assay: Acute toxicity in Sprague-Dawley rat assessed as motor impairment at 100 mg/kg, ip after 0.25 hrs; type: organism-based; set-up: dose 100 mg/kg, route intraperitoneal; conditions: in vivo; method in brief: as §2
Rattus norvegicus [29] = assay: Neurotoxicity in Sprague-Dawley rat assessed as motor impairment at 30 mg/kg, po after 2 hrs by rotarod test; type: toxicity, organism-based; set-up: dose 30 mg/kg, route oral; conditions: in vivo
Mus musculus [30] = assay: Anticonvulsant activity in albino CF-1 mouse assessed as protection against subcutaneous metrazol-induced seizures at 300 mg/kg, ip after 0.5 hrs; type: functional, organism-based; set-up: dose 300 mg/kg; method in brief: as §7
Mus musculus [31] = assay: Anticonvulsant activity in ipp dosed albino CF-1 mouse assessed as protection against subcutaneous metrazol-induced seizures after 1 hr; type: functional; conditions: albino CF-1, sc
Rattus norvegicus [32] = assay: Neurotoxicity in Sprague-Dawley rat assessed as motor impairment at 30 mg/kg, po after 0.25 hrs by rotarod test; type: toxicity, organism-based; set-up: dose 30 mg/kg, route oral; conditions: in vivo
Rattus norvegicus [33] = assay: Toxicity in Sprague-Dawley rat assessed as change in body weight at 200 mg/kg, ip measured after 24 hrs of clonus of one of the fore limbs seizure stage in non-protected rat; type: organism-based; set-up: dose 200 mg/kg, route intraperitoneal; conditions: in vivo; method in brief: as §4
Mus musculus [34] = assay: Anticonvulsant activity in ip dosed albino CF-1 mouse assessed as protection against 6 Hz psychomotor seizure after 0.25 hrs by minimal clonic seizure test; type: functional; conditions: albino CF-1, ip
Method in brief: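 Quantitative 6 Hz test in male CF-1 mice dosed i.p.; 32 mA for 3 s via corneal electrodes at time of peak effect; ED50 with 95% confidence interval, slope and standard error reported.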

Rattus norvegicus [35] = assay: Acute toxicity in Sprague-Dawley rat assessed as motor impairment at 100 mg/kg, ip after 0.5 hrs; type: organism-based; set-up: dose 100 mg/kg, route intraperitoneal; conditions: in vivo; method in brief: as §2
Mus musculus [36] = assay: Anticonvulsant activity in ip dosed albino CF-1 mouse assessed as protection against maximal electroshock-induced seizures after 1 hr; type: functional; conditions: albino CF-1, ip
Mus musculus [37] = species on record: Mus musculus; assay: Protective index, ratio of TD50 for albino CF-1 mouse to ED50 for albino CF-1 mouse assessed as protection against maximal electroshock-induced seizures; type: functional; method in brief: as §8
Rattus norvegicus [38] = assay: Anticonvulsant activity in Sprague-Dawley rat assessed as protection against maximal electroshock-induced seizures at 30 mg/kg, po after 2 hrs; type: functional; method in brief: as §6
Rattus norvegicus [39] = assay: Acute toxicity in Sprague-Dawley rat assessed as motor impairment at 300 mg/kg, ip after 0.5 hrs; type: organism-based; set-up: dose 300 mg/kg, route intraperitoneal; conditions: in vivo; method in brief: as §2
Rattus norvegicus [40] = assay: Anticonvulsant activity in Sprague-Dawley rat assessed as protection against maximal electroshock-induced seizures at 30 mg/kg, po after 1 hr; type: functional, organism-based; set-up: dose 30 mg/kg; method in brief: as §6

O=C(N/N=C\c1ccc(Oc2ccc(F)cc2)cc1)c1ccncc1
Activity (Mus musculus [1]): inactive
Activity (Mus musculus [2]): 300 mg/kg
Activity (Rattus norvegicus [3]): Toxic
Activity (Mus musculus [4]): Non-toxic
TD50 at 8 h [5]: 344 mg/kg
logP at 24 h [6]: 3.5
Activity (Rattus norvegicus [7]): Non-toxic
Activity (Mus musculus [8]): Non-toxic
Activity (Rattus norvegicus [9]): Non-toxic
Activity (Rattus norvegicus [10]): Toxic
Activity (Mus musculus [11]): inactive
Activity (Rattus norvegicus [12]): inactive
Activity (Rattus norvegicus [13]): inactive
Activity (Mus musculus [14]): inactive
Activity (Rattus norvegicus [15]): Non-toxic
Activity (Rattus norvegicus [16]): inactive
Activity (Rattus norvegicus [17]): Non-toxic
Activity (Rattus norvegicus [18]): inactive
Activity (Mus musculus [19]): 100 mg/kg
Activity (Mus musculus [20]): inactive
Activity (Mus musculus [21]): Active
Activity (Rattus norvegicus [22]): Non-toxic
Activity (Mus musculus [23]): 75%
Activity (Rattus norvegicus [24]): Non-toxic
Activity (Mus musculus [25]): 50%
Activity (Rattus norvegicus [26]): Non-toxic
PI (Mus musculus [27]): 6.44
Activity (Rattus norvegicus [28]): Non-toxic
Activity (Rattus norvegicus [29]): Non-toxic
Activity (Mus musculus [30]): inactive
ED50 (Mus musculus [31]): > 250 mg/kg
Activity (Rattus norvegicus [32]): Non-toxic
Activity (Rattus norvegicus [33]): 24.2 g
ED50 (Mus musculus [34]): 53.3 mg/kg
Activity (Rattus norvegicus [35]): Non-toxic
ED50 (Mus musculus [36]): 128 mg/kg
PI (Mus musculus [37]): 2.67
Activity (Rattus norvegicus [38]): 25%
Activity (Rattus norvegicus [39]): Toxic
Activity (Rattus norvegicus [40]): inactive
